NF-kB neuron act: activators of NF-kB expression in neurons, primary screen, cell-based, HTS | human neuronal cells, NF-kB reporter expression; stronger effect = higher value | fold change at 12.5 µM | hit rate 1.6% among 190,000 | AID 1239, 2008; in the data active = fold change above about 3.3
FLuc inhib CS: firefly luciferase enzyme inhibitors, primary screen, artefact control for luciferase-based inhibitor screens, biochemical, luminescence, ATPLite; Luciferin 4-monooxygenase (Photinus pyralis), P08659; AID 1006, 2008; 10 min; hit rate 1.5% among 200,000; inhibition, % at 10 µM;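 active = inhibition above about 50% when tested at 10 µM, limit read from the data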
Rad51 HR inh: human RAD51 strand exchange inhibitors, primary screen, biochemical, fluorescence | DNA repair protein RAD51 homolog 1 (Homo sapiens), Q06609 | hRad51 DNA strand exchange, fluorescence dequenching | inhibition, % at 10 µM | hit rate 0.085% among 200,000;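 active = inhibition above 40% at the single screening dose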
Target sequence (Q06609 whole entry, looked up): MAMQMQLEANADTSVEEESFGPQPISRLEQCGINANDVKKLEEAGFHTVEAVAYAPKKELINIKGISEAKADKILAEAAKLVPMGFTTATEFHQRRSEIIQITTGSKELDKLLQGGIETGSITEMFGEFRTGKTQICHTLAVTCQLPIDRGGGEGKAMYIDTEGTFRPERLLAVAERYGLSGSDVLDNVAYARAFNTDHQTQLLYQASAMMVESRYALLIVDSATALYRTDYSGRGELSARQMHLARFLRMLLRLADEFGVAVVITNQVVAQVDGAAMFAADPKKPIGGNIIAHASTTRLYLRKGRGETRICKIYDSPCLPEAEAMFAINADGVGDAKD
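Test system: preformed human Rad51 ssDNA filaments. Compound dosing: single dose, 10 µM final compound. Incubation: filaments 15 min 37 °C, then compound 30 min. Technique: FRET fluorescence dequenching, excitation 485 nm, emission 520 nm. Read-out basis: percent inhibition from fluorescence, normalised to plate control and blank means. Benchmarks: plate controls and plate blanks.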
FLuc stim CS: FLuc activators, initial screening, artefact control for FLuc-dependent activation tests, biochemical, ATPlite luminescence; AID 1027, 2008; activation factor at 10 µM; 200,000 tested, under 10 active; ATPlite luciferase biochemical, 10 min; 0 = ATP-free wells, 1 = DMSO control; Luciferin 4-monooxygenase (Photinus pyralis), P08659;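 active = luciferase activation factor, scaled between plate controls, of at least 2 with compound at 10 µM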
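System: luciferase plus luciferin reagent, cell-free; medium: PBS as buffer for the ATP substrate; dosing: test compounds dosed from 2 mM stocks in 100% DMSO; timing: 10 min post-reagent at room temperature; measured by: luminescence measurement of luciferase light output; evaluation: luciferase activation, seen as luminescence increase over controls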
STAT1 activator: STAT1 signaling activators, primary screen, cell-based, HTS, luciferase reporter; hit rate 2.6% among 200,000; NIH 3T3 STAT1-luciferase reporter, IFN-gamma, luminescence; 100% = IFN-gamma alone, no compound; activation (% of control), % at 5.5 µM; AID 932, 2007;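 active = activation above the screen-wide mean activation plus 3 SD, cut at about 130% in these data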
APP 5'UTR act: activators of APP 5'UTR luciferase reporter, primary screen, SH-SY5Y cells; SH-SY5Y APP 5'UTR luciferase reporter, luminescence; zero percent = DMSO vehicle wells; activation, % at 2 µM; hit rate 1% among 190,000; AID 1276, 2008;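 active = activation above a set limit, based on mean plus 3 SD of controls, cut at about 140% in these data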
Of the large screens only hits and unclear results are named; the others gave an inactive call. Only some compounds are listed: those with a hit (about 3.9% of all), similar ones and a draw of the others.

O=C(COC(=O)/C=C/c1cccs1)Nc1cccc(S(=O)(=O)N2CCCC2)c1	none
Cn1c(SCc2nc3ccccc3c(=O)[nH]2)nc2ccccc21	none
Cc1ccc2nc(NCc3ccccc3)[nH]c2c1	NF-kB neuron act 4.83
COc1cc(/C=N/NC(=O)CNc2n[nH]c(=O)[nH]c2=O)ccc1O	none
COc1cc(NC2c3ccccc3C(=O)N2Cc2ccc3c(c2)OCO3)cc(OC)c1 (centres undefined)	none (no result: NF-kB neuron act, FLuc inhib CS, FLuc stim CS, STAT1 activator, APP 5'UTR act)
O=C(Nc1cccnc1)c1ccc(-c2cc(Cl)ccc2Cl)o1	none
Cc1nn(Cc2c(F)c(F)c(F)c(F)c2F)c(C)c1NC(=O)c1cccc(COc2ccccc2Cl)c1	APP 5'UTR act 151.4
Cc1ccc(-c2nnc(CCC(=O)NCC3C4CC5CC(C4)CC3C5)o2)s1 (centres undefined)	STAT1 activator 147
COc1cccc(OCc2cc(/C=N/Nc3ccc(C(=O)O)cc3)ccc2OC)c1	none (no result: NF-kB neuron act, FLuc inhib CS, FLuc stim CS, STAT1 activator, APP 5'UTR act)
N#Cc1c(/N=C/c2cccs2)sc2c1CCCCC2	FLuc inhib CS 86.5, APP 5'UTR act 148.5
Cc1cc(C(=O)Cn2nc(C(=O)O)c3ccccc3c2=O)c(C)n1CC(F)(F)F	STAT1 activator 142.4
Clc1c(CSc2nc3ccccc3o2)nc2ccccn12	NF-kB neuron act 5.5, STAT1 activator 137, APP 5'UTR act 172 (no result: Rad51 HR inh)
O=C(CC1SC(N2CCOCC2)=NC1=O)Nc1cc([N+](=O)[O-])ccc1Cl (centres undefined)	none
O=C(CSCCO)Nc1ccc([N+](=O)[O-])cc1	none
CCCCOc1ccc(/C=C2/Sc3ccccc3C2=O)cc1	none
CCSc1nnc(NC(=O)/C=C/c2ccco2)s1	none
Cc1ccc(N=c2sc(C)c(C)n2C)cc1	STAT1 activator 133 (no result: Rad51 HR inh)
N/C(=N\OC(=O)c1ccc(Cl)cc1Cl)c1ccccn1	FLuc inhib CS 95
N#Cc1ccccc1NC(=O)c1ccc(-c2ccccc2Cl)o1	STAT1 activator 138
CC(=O)Nc1ccc(SCC(=O)c2cc(C)n(-c3ccccc3F)c2C)cc1	STAT1 activator 145
COc1ccc(C(=O)C2CCCN(Cc3ccc(Sc4nncn4C)o3)C2)cc1F (centres undefined)	none
O=[N+]([O-])c1ccc(O)c(/C=N/NC2=NS(=O)(=O)c3ccccc32)c1	FLuc inhib CS 69
Clc1ccccc1OCc1nnc(-c2ccccc2)o1	NF-kB neuron act 3.42, STAT1 activator 151.2
O=c1sc(N2CCN(c3ccccc3F)CC2)nc2ccsc12	NF-kB neuron act 3.6, STAT1 activator 139
Cn1cnnc1SCC(=O)Nc1nc(-c2ccccc2)cs1	none
CC1=NNC(=O)C1CC(=O)N/N=C/C=C/c1ccccc1 (centres undefined)	none (no result: NF-kB neuron act, FLuc inhib CS, FLuc stim CS, STAT1 activator, APP 5'UTR act)
Cc1cccc(NC(=O)CC2SC(=O)N(c3ccccc3)C2=O)c1 (centres undefined)	none
CCNC(=O)N1C(=O)C2(OCCO2)c2ccccc21	none
CC[C@H](C)/C=C/C1=CC2=C(Cl)C(=O)[C@@]3(C)OC(=O)C(C(=O)[C@H](C)[C@@H](C)O)=C3C2=CO1	none (no result: NF-kB neuron act, FLuc inhib CS, FLuc stim CS, STAT1 activator, APP 5'UTR act)
S=C(NCCCN1CCOCC1)Nc1ccc(-c2nc3ccccc3[nH]2)cc1	none
O=C(CN1CCN(Cc2ccc(F)cc2)C1=O)NCc1cccs1	none (no result: STAT1 activator)
CC(=O)Nc1cc(NC(C)=O)cc(-c2nc3ccccc3[nH]2)c1	none
Cc1ccc(SCc2cc(=O)n3ccsc3n2)c(C)c1	STAT1 activator 134.2
O=C(N/N=C/c1ccc(O)cc1O)/C(=C/c1ccccc1)CCO	none
O=C(COC(=O)c1ccc2ccccc2c1O)NCC(F)(F)F	none (no result: NF-kB neuron act, FLuc inhib CS, FLuc stim CS, STAT1 activator, APP 5'UTR act)
C=CCN1C=C2C(=O)C(C)(OC(=O)c3ccco3)C(=O)C(C=C)=C2C=C1C1CC1 (centres undefined)	none (no result: NF-kB neuron act, FLuc inhib CS, FLuc stim CS, STAT1 activator, APP 5'UTR act)
CCOC(=O)c1nn(-c2ccc(C)cc2)cc1O	NF-kB neuron act 4.1, FLuc inhib CS 59, APP 5'UTR act 137
O=c1c2ccccc2nc(/C=C/c2cccnc2)n1Cc1ccccc1	Rad51 HR inh 48
CCCCN1CCc2c([nH]c3c(C)cccc23)C1=O	NF-kB neuron act 3.5
COc1ccc(OC)c(/C=N/Nc2nncn2/N=C/c2cc(OC)ccc2OC)c1	none
O=c1[nH]c2ccccc2nc1CCc1ccccc1	STAT1 activator 144.8
O=C1c2ccccc2C(=O)N1CCc1c[nH]c2ccc(O)cc12	STAT1 activator 132.3
C#C[C@]1(O)CC[C@H]2[C@@H]3[C@H](C)CC4=C(CCC(=O)C4)[C@H]3CC[C@@]21C	none (no result: NF-kB neuron act, FLuc inhib CS, FLuc stim CS, STAT1 activator, APP 5'UTR act)
CCOC(=O)C[C@H]1c2cc(F)ccc2S(=O)(=O)N1c1cccc(OC)c1	none (no result: NF-kB neuron act, FLuc inhib CS, FLuc stim CS, STAT1 activator, APP 5'UTR act)
CCOC(=O)/C(=N\Nc1cc(Cl)ccc1Cl)N1CC(C)OC(C)C1 (centres undefined)	Rad51 HR inh 42 (no result: NF-kB neuron act, FLuc inhib CS, FLuc stim CS, STAT1 activator, APP 5'UTR act)
COc1c(Cl)cc(Cl)cc1/C=C/C(=O)c1ccc(NC(=O)c2cccs2)cc1	NF-kB neuron act 5.7 (no result: Rad51 HR inh)
O=C1c2ccccc2C(=O)N1CSc1nnc(Nc2ccccc2)s1	none (no result: NF-kB neuron act, Rad51 HR inh)
COC(=O)c1c(N2C(=O)[C@H]3[C@@H](C2=O)[C@]2(C(=O)Nc4c2ccc(C)c4C)N2CCC[C@@H]32)sc(C)c1C	Rad51 HR inh 40.8
c1ccc2[nH]c(NCc3ccc4c(c3)OCO4)nc2c1	FLuc inhib CS 81.7
CCOC(=O)c1sc(=NC(=O)c2cccs2)n(C)c1C	NF-kB neuron act 5.39, STAT1 activator 132.9, APP 5'UTR act 140.9
Cc1ccc(C=Nc2ccccc2C(N)=O)o1	FLuc inhib CS 54, STAT1 activator 135
Cc1cccc(N/C=C/C(=O)c2cccs2)c1C	NF-kB neuron act 4.13, FLuc inhib CS 92.2, APP 5'UTR act 212.1
CC(=O)c1cnc(Nc2ccc(C)cc2)s1	STAT1 activator 137
CCn1c(/C=C/c2c[nH]c3ccccc23)nc2ccccc2c1=O	NF-kB neuron act 3.4, STAT1 activator 148, APP 5'UTR act 182
O=C(Nc1ccc2c(c1)OCCO2)c1ccc2ccccc2n1	NF-kB neuron act 9.19, FLuc inhib CS 61.7, STAT1 activator 136.7, APP 5'UTR act 220.2
c1ccc2c(-c3cn4ccccc4n3)c[nH]c2c1	NF-kB neuron act 3.4, STAT1 activator 150.0, APP 5'UTR act 149.3
CC(C)COc1ccc(/C=C2/Sc3ccccc3C2=O)cc1	FLuc inhib CS 57.3
N/C(=N\OC(=O)Cc1ccccc1)c1cccc(Br)c1	none (no result: NF-kB neuron act, Rad51 HR inh)
CN(C)S(=O)(=O)c1cccc(NC(=O)c2cncc(Br)c2)c1	none
N/C(=N\OC(=O)c1cc(Br)ccc1Cl)c1cccnc1	none
Cc1nc(C)c(/C(O)=C/c2nc3ccccc3oc2=O)s1	NF-kB neuron act 4.75
COc1ccc2nc(NC(=O)c3sc4nc(C)cc(C)c4c3N)sc2c1	none (no result: NF-kB neuron act, FLuc inhib CS, FLuc stim CS, STAT1 activator, APP 5'UTR act)
O=C(CSc1nccn1-c1ncc(C(F)(F)F)cc1Cl)c1ccc(Br)cc1	STAT1 activator 130.4
CN(C)c1cccc(C(=O)Nc2cccc(F)c2)c1	STAT1 activator 131.5
Clc1nnc(N/N=C/c2ccccc2)c2ccccc12	FLuc inhib CS 69

Compound activity as filed in PubChem BioAssay.
